For data set [1], the system named is Staphylococcus aureus. Description: Antibacterial activity against Staphylococcus aureus ATCC 25923 after 18 to 24 hrs by serial broth microdilution susceptibility test. The class given is functional. Put shortly:
(§1)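 MIC determined by serial microdilution in microplates. Candida inocula were prepared in L-glutamine-deficient RPMI-1640 medium.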
In general terms: Broth dilution looks for growth in wells or tubes with falling amounts of substance.

A short description of data set [2]: Inhibition of beta (1,3) glucan synthase in Candida albicans cell membrane using UDP-Glc as substrate assessed as aniline blue-glucan complex formation by microtiter-based fluorescence method. Put shortly: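 β(1,3)-glucan synthase in the membrane fraction of C. albicans was assayed by a microtiter-based fluorescence method across a concentration range. Values are means of three independent experiments (SD); IC50 was determined.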

In another data set the test system is Candida albicans. The experiment in a line: Antifungal activity against Candida albicans ATCC 90028 after 24 to 48 hrs by serial broth microdilution susceptibility test. The class given is functional. In outline: as §1
Data set [3] concerns Escherichia coli. The experiment in a line: Antibacterial activity against Escherichia coli ATCC 25922 after 18 to 24 hrs by serial broth microdilution susceptibility test. The class given is functional. Put shortly: as §1
The subject of another data set is Candida parapsilosis. Description: Antifungal activity against Candida parapsilosis ATCC 22019 after 24 to 48 hrs by serial broth microdilution susceptibility test. To be noted: Lodderomyces parapsilosis. The class given is functional. Put shortly:
as §1

The test system of another data set is Pichia kudriavzevii. The experiment in a line: Antifungal activity against Candida krusei ATCC 6258 after 24 to 48 hrs by serial broth microdilution susceptibility test. The class given is functional. Put shortly:
as §1

In data set [4] the test system is Escherichia coli. The experiment in a line: Antibacterial activity against Escherichia coli ATCC BAA-198 after 18 to 24 hrs by serial broth microdilution susceptibility test. It counts as functional. Put shortly: as §1
Data set [5] relates to Staphylococcus aureus. The experiment in a line: Antibacterial activity against Staphylococcus aureus ATCC 43300 after 18 to 24 hrs by serial broth microdilution susceptibility test. It counts as functional. Put shortly:
as §1

For another data set, the system named is Pseudomonas aeruginosa. Description: Antibacterial activity against Pseudomonas aeruginosa ATCC 27853 after 18 to 24 hrs by serial broth microdilution susceptibility test. The class given is functional. In outline:
as §1

In data set [6] the test system is Klebsiella pneumoniae subsp. pneumoniae. The experiment in a line: Antibacterial activity against Klebsiella pneumoniae subsp. pneumoniae ATCC 13882 after 18 to 24 hrs by serial broth microdilution susceptibility test. It counts as functional. In outline: as §1
In a further data set the test system is Acinetobacter baumannii. Description: Antibacterial activity against Acinetobacter baumannii ATCC 19606 after 18 to 24 hrs by serial broth microdilution susceptibility test. To be noted: ATCC 19606 = CIP 70.34 = JCM 6841. The class given is functional. Put shortly: as §1
Data set [7] deals with Bordetella bronchiseptica. Description: Antibacterial activity against Bordetella bronchiseptica ATCC 4617 after 18 to 24 hrs by serial broth microdilution susceptibility test. It counts as functional. Put shortly: as §1
A short description of data set [8]: Toxicity in human erythrocytes assessed as hemolysis at 100 uM after 30 mins by spectrophotometry. The class given is cell-based, Erythrocyte. To be noted: read-out: Activity. In outline:
(§2)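 Human erythrocytes suspended in PBS were exposed to lipopeptides at 0.001–0.4 mmol/l and hemolysis was measured.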

A short description of data set [9]: Toxicity in human erythrocytes assessed as hemolysis at 50 uM after 30 mins by spectrophotometry. It counts as cell-based, Erythrocyte. The conditions noted are these: read-out: Activity. In outline:
as §2

In ChEMBL document CHEMBL1949532, “Novel dendrimeric lipopeptides with antifungal activity” (Bioorg Med Chem Lett, 2012) one finds MIC, IC50 and hemolysis data, which are given here for 7 compounds.

≈ marks a conversion by molar mass, not a printed value. Starred links: 1 amine or outer side, 2 acyl side, 3 side chain; linkers in the order of their positions; H or OH if unused. Positions of bridges follow the written chain, without caps; N, C: chain ends. Non-standard residues stand in square brackets, D forms with d. Residues, ends and D or L forms follow the SMILES beside them. Groups on a side chain read outwards from the residue. *: point of attachment. Orn(4R-OH,5R-OH) = O=C([C@H](C[C@@H](O)[C@@H](O)N[*:3])N[*:1])[*:2]; hTyr(3S-OH,4S-OH) = N[C@H](C(=O)O)[C@H](O)[C@@H](O)c1ccc(O)cc1; Pro(3S-OH,4S-Me) = C[C@H]1CN[C@H](C(=O)O)[C@H]1O; Palmitoyl = CCCCCCCCCCCCCCCC(=O)*; Hyp = O=C(O)[C@@H]1C[C@@H](O)CN1; Cbz = O=C(OCc1ccccc1)*

Usually MIC stands for the least concentration at which growth counts as inhibited. The low end stands for inhibition by little substance, the high end for a need for much substance. `CC1(C)S[C@@H]2[C@H](NC(=O)Cc3ccccc3)C(=O)N2[C@H]1C(=O)O` [PENICILLIN G] yielded an MIC with Staphylococcus aureus [1] of 6.6 µM (≈ 2.21 µg/mL).

Usually IC50 stands for the concentration at which inhibition is half-maximal. Turning to `CCCCCCCCCCCCCCCC(=O)N[C@H]1C[C@@H](O)[C@@H](O)NC(=O)[C@@H]2[C@@H](O)[C@@H](C)CN2C(=O)[C@H]([C@@H](C)O)NC(=O)[C@H]([C@H](O)[C@@H](O)c2ccc(O)cc2)NC(=O)[C@@H]2C[C@@H](O)CN2C(=O)[C@H]([C@@H](C)O)NC1=O` [ACULEACIN A] (Palmitoyl-[Orn(4R-OH,5R-OH)]T[Hyp][hTyr(3S-OH,4S-OH)]T[Pro(3S-OH,4S-Me)]; lactam 1-C), the half-maximal inhibitory concentration (IC50) in [2] was found to be 12 µM. In the data set with Candida albicans, this compound returned a minimum inhibitory concentration (MIC) of 0.5 µM (≈ 0.518 µg/mL).

For the compound `NCCCC[C@H](NC(=O)OCc1ccccc1)C(=O)NCCCC[C@H](NC(=O)[C@H](CCCCN)NC(=O)OCc1ccccc1)C(=O)N[C@@H](Cc1ccccc1)C(N)=O` (Cbz-Lys-Lys([Lys-Cbz])-Phe-NH2), the minimal inhibitory concentration (MIC) against Escherichia coli [3], in the data set with Candida parapsilosis, against Pichia kudriavzevii, with Escherichia coli [4], with Staphylococcus aureus [5] and against Pseudomonas aeruginosa was > 144 µM each time. The MIC was > 144 µM in the data set with Staphylococcus aureus [1]; > 144 µM in data set [6]; > 144 µM in the data set with Acinetobacter baumannii; > 128 µM against Candida albicans; 144 µM (≈ 118 µg/mL) in data set [7].

With `O=C/C=C/c1ccccc1` [CINNAMALDEHYDE], in data set [2], the IC50 was 1150 µM.

In the data set with Candida albicans, `OC(Cn1cncn1)(Cn1cncn1)c1ccc(F)cc1F` [FLUCONAZOLE] showed an MIC of 13 µM (≈ 3.98 µg/mL).

In the case of `CCCCCCCCCCCCNC(=O)[C@H](Cc1ccccc1)NC(=O)[C@H](CCCCNC(=O)[C@H](CCCCN)NC(=O)OCc1ccccc1Cl)NC(=O)[C@H](CCCCN)NC(=O)OCc1ccccc1Cl`, the minimal inhibitory concentration (MIC) with Escherichia coli [3] came out at 32 µM (≈ 33.7 µg/mL); against Candida parapsilosis it was 8 µM (≈ 8.43 µg/mL); with Pichia kudriavzevii, 8 µM (≈ 8.43 µg/mL); against Escherichia coli [4], 32 µM (≈ 33.7 µg/mL); against Staphylococcus aureus [5] it was 16 µM (≈ 16.9 µg/mL); with Pseudomonas aeruginosa, 64 µM (≈ 67.5 µg/mL). For the same compound, the MIC in the data set with Staphylococcus aureus [1] is 32 µM (≈ 33.7 µg/mL); in data set [6], > 256 µM; with Acinetobacter baumannii, > 256 µM; against Candida albicans, 8 µM (≈ 8.43 µg/mL); in [7] it was 8 µM (≈ 8.43 µg/mL). The hemolysis at 0.5 h, 100 µM in data set [8] came out at 13%. Further, the IC50 in data set [2] was 50 µM. Further, in data set [9], the hemolysis at 0.5 h, 50 µM was 10%.

For `CCCCCCCCNC(=O)[C@H](Cc1ccccc1)NC(=O)[C@H](CCCCNC(=O)[C@H](CCCCN)NC(=O)OCc1ccccc1Cl)NC(=O)[C@H](CCCCN)NC(=O)OCc1ccccc1Cl`, the minimal inhibitory concentration (MIC) was 32 µM (≈ 31.9 µg/mL) against Escherichia coli [3]; 16 µM (≈ 16 µg/mL) in the data set on Candida parapsilosis; 16 µM (≈ 16 µg/mL) against Pichia kudriavzevii; 32 µM (≈ 31.9 µg/mL) against Escherichia coli [4]; 16 µM (≈ 16 µg/mL) with Staphylococcus aureus [5]; 32 µM (≈ 31.9 µg/mL) in the data set on Pseudomonas aeruginosa. For the same compound, the minimal inhibitory concentration (MIC) was 16 µM (≈ 16 µg/mL) in the data set on Staphylococcus aureus [1]; 128 µM (≈ 128 µg/mL) in data set [6]; > 256 µM against Acinetobacter baumannii; 32 µM (≈ 31.9 µg/mL) in the data set with Candida albicans; 8 µM (≈ 7.98 µg/mL) in [7]. Further, in data set [8], the hemolysis at 0.5 h, 100 µM is 10%.
